Converted amounts (≈) assume the structure as drawn.
Assays:
[1] = molecular target: T1, Pantothenate synthetase (Mycobacterium tuberculosis) (UniProt P9WIL5); assay: Inhibition of Mycobacterium tuberculosis pantothenate synthetase cloned in Escherichia coli BL21 (DE3) using ATP, beta-alanine, pantoic acid as substrate assessed as NAD+ production at 100 uM measured every 12 secs for 120 secs by spectrophotometric analysis relative to control
T1 sequence (whole entry): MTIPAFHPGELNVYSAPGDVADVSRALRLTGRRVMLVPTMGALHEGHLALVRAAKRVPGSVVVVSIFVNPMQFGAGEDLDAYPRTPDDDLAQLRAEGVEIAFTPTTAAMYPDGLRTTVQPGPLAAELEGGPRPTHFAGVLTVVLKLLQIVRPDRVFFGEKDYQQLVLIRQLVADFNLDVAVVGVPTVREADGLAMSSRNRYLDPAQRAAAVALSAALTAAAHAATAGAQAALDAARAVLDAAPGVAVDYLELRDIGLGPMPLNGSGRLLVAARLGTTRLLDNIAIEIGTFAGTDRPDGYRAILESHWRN
Procedure, shortened: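 Coupled assay linking AMP from β-alanine plus pantoate condensation to NADH oxidation via myokinase, pyruvate kinase and lactate dehydrogenase. Mix held NADH, pantoic acid, β-alanine, ATP, phosphoenolpyruvate and MgCl₂ in buffer; compound (100 µM) added; reaction started with PS. A340 read every 12 s for 120 s. % inhibition = 100 × (1 − (compound rate − background)/(full rate − background)).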

[2] = test system: Mycobacterium tuberculosis; assay: Antibacterial activity against Mycobacterium tuberculosis H37Rv ATCC 27294 assessed as growth inhibition after 28 days by agar dilution method; format: functional; conditions: H37Rv ATCC 27294, 672 h
Procedure, shortened: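 Two-fold serial dilutions incorporated into Middlebrook 7H11 agar with OADC, final 50 to 0.78 µg/mL. Inoculum of 1 mg/mL (wet weight) in 0.05% Tween 80 saline, diluted 10⁻² to ~10⁷ cfu/mL. 5 µL spotted per tube, incubated at 37 °C for 28 days. MIC is the lowest concentration giving complete growth inhibition.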

[3] = Cytotoxicity against mouse RAW264.7 cells assessed as inhibition of cell viability at 50 uM after 72 hrs by MTT assay relative to control; format: cell-based; conditions: read-out: INH
Procedure, shortened: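 RAW 264.7 mouse macrophage cells exposed to compound at 50 µM for 72 h. Viability assessed by cellular conversion of MTT to formazan.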

Pantothenate synthetase [4] = molecular target: T2, Pantothenate synthetase (Mycobacterium tuberculosis, UniProt P9WIL5); assay: Inhibition of Mycobacterium tuberculosis pantothenate synthetase cloned in Escherichia coli BL21 (DE3) using ATP, beta-alanine, pantoic acid as substrate assessed as NAD+ production measured every 12 secs for 120 secs by spectrophotometric analysis
T2 sequence (P9WIL5 whole entry): T1 sequence (whole entry)
Procedure, shortened: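 Same AMP-coupled NADH/A340 PS assay (NADH, pantoic acid, β-alanine, ATP, PEP, MgCl₂, myokinase, pyruvate kinase, LDH; reaction started with enzyme; read every 12 s for 120 s). IC₅₀ determined for compounds exceeding 60% inhibition at 100 µM, using rate-based % inhibition corrected for background.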

Pantothenate synthetase [5] = molecular target: T2, Pantothenate synthetase; assay: Binding affinity to Mycobacterium tuberculosis pantothenate synthetase

SMILES | inhibition [1] [%] | MIC [2] [µM] | cytotoxicity at 72 h, 50 µM [3] [%] | IC50 (Pantothenate synthetase [4]) [µM] | Kd (Pantothenate synthetase [5]) [µM]
CC(=O)c1ccc(NC(=O)N2CCc3c(c(-c4ccccc4)nn3C(=O)C3CCCCC3)C2)cc1 | 51.4 | 108 (≈ 50.9 µg/mL) | 22.5 |  | 
O=C(C1CCCCC1)n1nc(-c2ccccc2)c2c1CCN(S(=O)(=O)c1ccc(F)cc1)C2 | 46.8 | 53.5 (≈ 25 µg/mL) | 1.4 |  | 
O=C(c1ccccc1)n1nc(-c2ccccc2)c2c1CCN(S(=O)(=O)c1ccc([N+](=O)[O-])cc1)C2 | 39.7 | 25.6 (≈ 12.5 µg/mL) | 18.6 |  | 
Cc1ccc(NC(=S)N2CCc3c(c(-c4ccccc4)nn3C(=O)c3ccccc3)C2)cc1 | 23.9 | > 110 | 0 |  | 
Cc1ccc(NC(=O)N2CCc3c(c(-c4ccccc4)nn3C(=O)C3CCCCC3)C2)cc1 | 40.8 | 56.5 (≈ 25 µg/mL) | 15.1 |  | 
COc1ccc(NC(=O)N2CCc3c(c(-c4ccccc4)nn3C(=O)C3CCCCC3)C2)cc1 | 38.7 | 109 (≈ 50 µg/mL) | 52.5 |  | 
Cc1ccc(S(=O)(=O)N2CCc3c(c(-c4ccccc4)nn3C(=O)C3CCCCC3)C2)cc1 | 41.6 | 53.9 (≈ 25 µg/mL) | 0 |  | 
O=C(C1CCCCC1)n1nc(-c2ccccc2)c2c1CCN(C(=S)Nc1ccc([N+](=O)[O-])cc1)C2 | 47.3 | 53.5 (≈ 26.2 µg/mL) | 0 |  | 
Cc1ccc(S(=O)(=O)N2CCc3c(c(-c4ccccc4)nn3C(=O)c3ccccc3)C2)cc1 | 9 | 109 (≈ 50 µg/mL) | 0 |  | 
O=C(c1ccccc1)n1nc(-c2ccccc2)c2c1CCN(S(=O)(=O)c1cccs1)C2 | 48.7 | 55.6 (≈ 25 µg/mL) | 6.8 |  | 
O=C(C1CCCCC1)n1nc(-c2ccccc2)c2c1CCN(C(=S)NCc1ccccc1)C2 | 51.4 | 108 (≈ 49.5 µg/mL) | 20.6 |  | 
O=C(c1ccccc1)n1nc(-c2ccccc2)c2c1CCN(C(=S)NCc1ccccc1)C2 | 52.1 | 110 (≈ 50 µg/mL) | 0 |  | 
CCOc1ccc(NC(=O)N2CCc3c(c(-c4ccccc4)nn3C(=O)c3ccccc3)C2)cc1 | 47.2 | > 107 | 0 |  | 
O=C(Nc1ccc([N+](=O)[O-])cc1)N1CCc2c(c(-c3ccccc3)nn2C(=O)c2ccccc2)C1 | 95.7 | 26.7 (≈ 12.5 µg/mL) | 0 | 21.8 | 
NNC(=O)c1ccncc1 [ISONIAZID] | 0 | 0.72 (≈ 0.0987 µg/mL) |  |  | 
O=C(Nc1ccc(Cl)cc1)N1CCc2c(c(-c3ccccc3)nn2C(=O)c2ccccc2)C1 | 40.2 | 109 (≈ 50 µg/mL) | 4.9 |  | 
CC(=O)c1ccc(NC(=O)N2CCc3c(c(-c4ccccc4)nn3C(=O)c3ccccc3)C2)cc1 | 43.7 | > 108 | 12.8 |  | 
Cc1ccc2c(c1)C=C(C(=O)NS(=O)(=O)c1cc3ccccc3o1)C2CC(=O)O (configuration not stated) |  |  |  |  | 1.8
CC(=O)c1ccc(S(=O)(=O)N2CCc3c(c(-c4ccccc4)nn3C(=O)C3CCCCC3)C2)cc1 | 39.2 | 50.8 (≈ 25 µg/mL) | 11.5 |  | 
O=C(C1CCCCC1)n1nc(-c2ccccc2)c2c1CCN(S(=O)(=O)c1ccc([N+](=O)[O-])cc1)C2 | 50.2 | 50.5 (≈ 25 µg/mL) | 8.3 |  | 
O=C(C1CCCCC1)n1nc(-c2ccccc2)c2c1CCN(C(=S)Nc1ccc(F)cc1)C2 | 49.2 | 105 (≈ 48.7 µg/mL) | 58.4 |  | 
CCOc1ccc(NC(=O)N2CCc3c(c(-c4ccccc4)nn3C(=O)C3CCCCC3)C2)cc1 | 48.5 | 106 (≈ 50 µg/mL) | 4.9 |  | 

SMILES | inhibition [1] [%] | MIC [2] [µM] | cytotoxicity at 72 h, 50 µM [3] [%] | IC50 (Pantothenate synthetase [4]) [µM] | Kd (Pantothenate synthetase [5]) [µM]
O=C(c1ccccc1)n1nc(-c2ccccc2)c2c1CCN(C(=S)Nc1ccc(Cl)cc1)C2 | 37.7 | 106 (≈ 50 µg/mL) | 0 |  | 
Cc1ccc(NC(=S)N2CCc3c(c(-c4ccccc4)nn3C(=O)C3CCCCC3)C2)cc1 | 50.5 | 51.1 (≈ 23.4 µg/mL) | 27.8 |  | 
CC(=O)c1ccc(S(=O)(=O)N2CCc3c(c(-c4ccccc4)nn3C(=O)c3ccccc3)C2)cc1 | 78.5 | 51.5 (≈ 25 µg/mL) | 5.3 | 39.1 | 
O=C(Nc1ccc([N+](=O)[O-])cc1)N1CCc2c(c(-c3ccccc3)nn2C(=O)C2CCCCC2)C1 | 50.8 | 52.8 (≈ 25 µg/mL) | 14.9 |  | 
O=C(Nc1cccc2ccccc12)N1CCc2c(c(-c3ccccc3)nn2C(=O)c2ccccc2)C1 | 89.8 | 48.8 (≈ 23.1 µg/mL) | 4.7 | 38.2 | 
C=CCNC(=S)N1CCc2c(c(-c3ccccc3)nn2C(=O)c2ccccc2)C1 | 41.7 | > 124 | 6 |  | 
COc1ccc(NC(=S)N2CCc3c(c(-c4ccccc4)nn3C(=O)C3CCCCC3)C2)cc1 | 50.6 | 102 (≈ 48.3 µg/mL) | 9.5 |  | 
CC(C)(C)OC(=O)N1CCc2[nH]nc(-c3ccccc3)c2C1 |  | 26.7 (≈ 7.99 µg/mL) |  | 21.8 | 
COc1ccc(NC(=S)N2CCc3c(c(-c4ccccc4)nn3C(=O)c3ccccc3)C2)cc1 | 10.2 | 107 (≈ 50 µg/mL) | 0 |  | 
O=C(c1ccccc1)n1nc(-c2ccccc2)c2c1CCN(S(=O)(=O)c1ccc(F)cc1)C2 | 77 | 54.2 (≈ 25 µg/mL) | 0 | 38.6 | 
O=C(C1CCCCC1)n1nc(-c2ccccc2)c2c1CCN(S(=O)(=O)c1cccs1)C2 | 52 | 54.9 (≈ 25 µg/mL) | 8.1 |  | 
O=C(Nc1ccc(Cl)cc1)N1CCc2c(c(-c3ccccc3)nn2C(=O)C2CCCCC2)C1 | 54.7 | 108 (≈ 50 µg/mL) | 4 |  | 
O=C(c1ccccc1)n1nc(-c2ccccc2)c2c1CCN(C(=S)Nc1ccc(F)cc1)C2 | 43.5 | 110 (≈ 50 µg/mL) | 0.5 |  | 
O=C(Nc1ccc(Br)cc1)N1CCc2c(c(-c3ccccc3)nn2C(=O)c2ccccc2)C1 | 60.6 | 99.7 (≈ 50 µg/mL) | 42 | 82.1 | 
O=C(NCc1ccccc1)N1CCc2c(c(-c3ccccc3)nn2C(=O)c2ccccc2)C1 | 46.2 | 114 (≈ 49.8 µg/mL) | 0.7 |  | 
Cc1ccc(NC(=O)N2CCc3c(c(-c4ccccc4)nn3C(=O)c3ccccc3)C2)cc1 | 49.4 | 114 (≈ 49.8 µg/mL) | 57.1 |  | 
O=C(NCc1ccccc1)N1CCc2c(c(-c3ccccc3)nn2C(=O)C2CCCCC2)C1 | 49.1 | 54.5 (≈ 24.1 µg/mL) | 35.7 |  | 
CC(C)NC(=O)N1CCc2c(c(-c3ccccc3)nn2C(=O)c2ccccc2)C1 | 40.9 | 129 (≈ 50 µg/mL) | 10.6 |  | 
CC[C@@H](CO)NCCN[C@@H](CC)CO [ETHAMBUTOL] | 0 | 15.3 (≈ 3.12 µg/mL) |  |  | 
O=C(C1CCCCC1)n1nc(-c2ccccc2)c2c1CCN(C(=S)Nc1ccc(Cl)cc1)C2 | 56.3 | 109 (≈ 52.2 µg/mL) | 51.1 |  | 
O=C(Nc1ccc(Br)cc1)N1CCc2c(c(-c3ccccc3)nn2C(=O)C2CCCCC2)C1 | 50.5 | 98.5 (≈ 50 µg/mL) | 0 |  | 
O=C(Nc1cccc2ccccc12)N1CCc2c(c(-c3ccccc3)nn2C(=O)C2CCCCC2)C1 | 50.9 | 52.2 (≈ 25 µg/mL) | 4.1 |  | 
